Data on two compounds can be found in ChEMBL document CHEMBL3758120, “Synthesis and Mechanism Studies of 1,3-Benzoazolyl Substituted Pyrrolo[2,3-b]pyrazine Derivatives as Nonintercalative Topoisomerase II Catalytic Inhibitors” (J Med Chem, 2016).

Experiment [1] can be described thus: Antiproliferative activity against human HL60/MX2 cells after 48 hrs by MTT assay. The class given is functional, cell-based. To be noted: HL60/MX2, 48 h. The procedure, abridged: (§1)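 Cells seeded at 5000 per well and left overnight, then exposed to increasing concentrations (0-50 μM) for 48 h. […] HL-60/MX2 is a mitoxantrone-selected HL-60 derivative with reduced Topo IIα/β.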

In experiment [2] the test system is HL-60. Description: Induction of apoptosis in human HL60 cells assessed as dead cells at 1 uM after 12 hrs by annexin V-FITC/propidium iodide staining-based flow cytometric analysis (reference value: 0.12 to 0.15%). Format: functional. Background: A flow cytometer gives signals particle by particle.
The target of experiment [3] is DNA topoisomerase 2-alpha (Homo sapiens, UniProt P11388). The experiment can be described thus: Inhibition of purified human topoisomerase 2 using supercoiled pBR322 DNA as substrate assessed as linear DNA formation at 20 uM incubated for 6 mins by agarose gel electrophoresis. The essentials: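 Human Topo II (6 units) with 0.1 μg supercoiled pBR322 in 50 mM Tris-HCl pH 8.0, 150 mM NaCl, 10 mM MgCl2, 2 mM ATP, 0.5 mM DTT, 30 μg/ml BSA; compounds at 20 μM, etoposide 100 μM. After 6 min at 37 °C, complexes trapped with SDS then EDTA, proteinase K 30 min at 45 °C, heated 72 °C 2 min, run on 1% agarose; linear DNA scored. Antagonism tested by compound pretreatment before etoposide.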

The subject of experiment [4] is HL-60. The experiment can be described thus: Induction of apoptosis in human HL60 cells assessed as viable cells at 2 uM after 12 hrs by annexin V-FITC/propidium iodide staining-based flow cytometric analysis (reference value: 99.12 to 99.33%). To be noted: HL-60, 12 h, read-out: Activity. The class given is functional. The essentials:
(§2)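 HL-60 cells at 5.0 × 10^5 cells/ml treated for 12 h (0.5–2 μM) or 24 h (0.25–1 μM), washed twice in cold PBS, resuspended in binding buffer, stained with annexin V-FITC and propidium iodide for 15 min in the dark, analysed by flow cytometry within 1 h; quadrants define live, early and late apoptotic cells. Three repeats.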

Experiment [5] addresses T1, DNA topoisomerase 1 (Homo sapiens) (UniProt P11387).
T1 sequence (whole entry): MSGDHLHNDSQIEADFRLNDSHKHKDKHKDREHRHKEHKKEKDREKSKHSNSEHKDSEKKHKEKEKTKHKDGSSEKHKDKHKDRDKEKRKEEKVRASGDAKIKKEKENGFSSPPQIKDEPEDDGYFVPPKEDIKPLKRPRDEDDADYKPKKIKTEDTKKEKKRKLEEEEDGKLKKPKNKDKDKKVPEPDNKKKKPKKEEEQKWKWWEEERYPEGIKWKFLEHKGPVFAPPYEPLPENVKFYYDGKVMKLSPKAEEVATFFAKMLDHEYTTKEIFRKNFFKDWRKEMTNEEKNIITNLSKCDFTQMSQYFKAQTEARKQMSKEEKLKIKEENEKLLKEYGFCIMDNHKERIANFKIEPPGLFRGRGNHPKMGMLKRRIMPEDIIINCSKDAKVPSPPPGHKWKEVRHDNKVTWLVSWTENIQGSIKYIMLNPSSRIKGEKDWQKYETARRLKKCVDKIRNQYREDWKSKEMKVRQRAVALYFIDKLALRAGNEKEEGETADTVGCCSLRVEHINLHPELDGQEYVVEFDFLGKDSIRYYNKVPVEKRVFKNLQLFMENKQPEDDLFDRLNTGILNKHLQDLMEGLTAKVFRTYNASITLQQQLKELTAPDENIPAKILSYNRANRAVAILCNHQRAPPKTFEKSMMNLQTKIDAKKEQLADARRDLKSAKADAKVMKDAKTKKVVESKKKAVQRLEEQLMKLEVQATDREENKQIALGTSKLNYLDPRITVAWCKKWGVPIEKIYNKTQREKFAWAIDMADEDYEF
The experiment can be described thus: Inhibition of recombinant human topoisomerase 1 assessed as interacaltion of pBR322 DNA at 50 uM pre-incubated with DNA followed by incubation with enzyme for 30 mins by agarose gel electrophoresis. The procedure, abridged: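 Supercoiled pBR322 first relaxed with Topo I in 50 mM Tris-HCl pH 7.5, 50 mM KCl, 10 mM MgCl2, 0.5 mM DTT, 0.1 mM EDTA, 30 μg/ml BSA. 0.1 μg relaxed DNA preincubated with compound 10 min at room temperature, then Topo I (1 unit) added for 30 min at 37 °C; phenol-chloroform extracted, SDS/EDTA stop, 1% agarose 1 h at 90 V; ethidium bromide as intercalator reference.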

The next experiment relates to HEK293. The experiment can be described thus: Cytotoxicity against HEK293 cells after 48 hrs by MTT assay. Format: cell-based. To be noted: Homo sapiens, HEK293, 48 h. In general terms: Formazan colour is commonly taken as a measure of viable cells.
Experiment [6] relates to HL-60. The experiment can be described thus: Induction of apoptosis in human HL60 cells assessed as late apoptotic cells at 0.5 uM after 24 hrs by annexin V-FITC/propidium iodide staining-based flow cytometric analysis (reference value: 1.64%). Format: functional. The essentials: as §2
Experiment [7] has as its system HL-60. The experiment can be described thus: Induction of apoptosis in human HL60 cells assessed as late apoptotic cells at 2 uM after 12 hrs by annexin V-FITC/propidium iodide staining-based flow cytometric analysis (reference value: 0.17 to 0.18%). Format: functional. The essentials: as §2
The subject of experiment [8] is HL-60. The experiment can be described thus: Induction of apoptosis in human HL60 cells assessed as viable cells at 0.25 uM after 24 hrs by annexin V-FITC/propidium iodide staining-based flow cytometric analysis (reference value: 97.75%). The class given is functional. To be noted: HL-60, 24 h, read-out: Activity. The procedure, abridged:
as §2

Experiment [9] can be described thus: Antiproliferative activity against human HL60 cells after 48 hrs by MTT assay. The class given is functional, cell-based. To be noted: HL-60, 48 h. The essentials:
as §1

The subject of experiment [10] is HL-60. Description: Resistance index, ratio of IC50 for human HL60/MX2 cells to IC50 for HL60 cells. Format: functional. The procedure, abridged: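 Resistance index calculated as MTT-derived IC50 (48 h exposure, 0-50 μM, A570 readout) in HL-60/MX2 divided by IC50 in parental HL-60.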
In experiment [11] the test system is HL-60. Description: Induction of apoptosis in human HL60 cells assessed as late apoptotic cells at 1 uM after 12 hrs by annexin V-FITC/propidium iodide staining-based flow cytometric analysis (reference value: 0.17 to 0.18%). Format: functional. The essentials: as §2
Experiment [12] concerns HL-60. The experiment can be described thus: Induction of apoptosis in human HL60 cells assessed as early apoptotic cells at 0.5 uM after 24 hrs by annexin V-FITC/propidium iodide staining-based flow cytometric analysis (reference value: 0.5%). The class given is functional. The procedure, abridged:
as §2

Experiment [13] concerns HL-60. The experiment can be described thus: Induction of apoptosis in human HL60 cells assessed as dead cells at 0.5 uM after 24 hrs by annexin V-FITC/propidium iodide staining-based flow cytometric analysis (reference value: 0.12%). The class given is functional.
For experiment [14], the system named is HL-60. The experiment can be described thus: Induction of apoptosis in human HL60 cells assessed as late apoptotic cells at 0.25 uM after 24 hrs by annexin V-FITC/propidium iodide staining-based flow cytometric analysis (reference value: 1.64%). Format: functional. The essentials: as §2
For experiment [15], the target named is T1, DNA topoisomerase 1 (Homo sapiens). Description: Inhibition of recombinant human topoisomerase 1-mediated relaxation of supercoiled pBR322 DNA at 50 uM incubated for 30 mins by agarose gel electrophoresis. The essentials: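 Supercoiled pBR322 relaxed by Topo I with compound, incubated 30 min at 37 °C, stopped with 1% SDS dye, run on 1% agarose 1 h at 90 V in TAE, stained and imaged under UV; camptothecin as reference.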

In experiment [16] the test system is HL-60. Description: Induction of apoptosis in human HL60 cells assessed as viable cells at 1 uM after 12 hrs by annexin V-FITC/propidium iodide staining-based flow cytometric analysis (reference value: 99.12 to 99.33%). Format: functional. To be noted: HL-60, 12 h, read-out: Activity. The essentials:
as §2

In the next experiment the test system is Raji. Description: Antiproliferative activity against human Raji cells after 48 hrs by MTT assay. Format: functional, cell-based. The essentials: as §1

The source made the active and inactive calls. No cut-off for these calls is given here.

Sequence of DNA topoisomerase 2-alpha (P11388 whole entry): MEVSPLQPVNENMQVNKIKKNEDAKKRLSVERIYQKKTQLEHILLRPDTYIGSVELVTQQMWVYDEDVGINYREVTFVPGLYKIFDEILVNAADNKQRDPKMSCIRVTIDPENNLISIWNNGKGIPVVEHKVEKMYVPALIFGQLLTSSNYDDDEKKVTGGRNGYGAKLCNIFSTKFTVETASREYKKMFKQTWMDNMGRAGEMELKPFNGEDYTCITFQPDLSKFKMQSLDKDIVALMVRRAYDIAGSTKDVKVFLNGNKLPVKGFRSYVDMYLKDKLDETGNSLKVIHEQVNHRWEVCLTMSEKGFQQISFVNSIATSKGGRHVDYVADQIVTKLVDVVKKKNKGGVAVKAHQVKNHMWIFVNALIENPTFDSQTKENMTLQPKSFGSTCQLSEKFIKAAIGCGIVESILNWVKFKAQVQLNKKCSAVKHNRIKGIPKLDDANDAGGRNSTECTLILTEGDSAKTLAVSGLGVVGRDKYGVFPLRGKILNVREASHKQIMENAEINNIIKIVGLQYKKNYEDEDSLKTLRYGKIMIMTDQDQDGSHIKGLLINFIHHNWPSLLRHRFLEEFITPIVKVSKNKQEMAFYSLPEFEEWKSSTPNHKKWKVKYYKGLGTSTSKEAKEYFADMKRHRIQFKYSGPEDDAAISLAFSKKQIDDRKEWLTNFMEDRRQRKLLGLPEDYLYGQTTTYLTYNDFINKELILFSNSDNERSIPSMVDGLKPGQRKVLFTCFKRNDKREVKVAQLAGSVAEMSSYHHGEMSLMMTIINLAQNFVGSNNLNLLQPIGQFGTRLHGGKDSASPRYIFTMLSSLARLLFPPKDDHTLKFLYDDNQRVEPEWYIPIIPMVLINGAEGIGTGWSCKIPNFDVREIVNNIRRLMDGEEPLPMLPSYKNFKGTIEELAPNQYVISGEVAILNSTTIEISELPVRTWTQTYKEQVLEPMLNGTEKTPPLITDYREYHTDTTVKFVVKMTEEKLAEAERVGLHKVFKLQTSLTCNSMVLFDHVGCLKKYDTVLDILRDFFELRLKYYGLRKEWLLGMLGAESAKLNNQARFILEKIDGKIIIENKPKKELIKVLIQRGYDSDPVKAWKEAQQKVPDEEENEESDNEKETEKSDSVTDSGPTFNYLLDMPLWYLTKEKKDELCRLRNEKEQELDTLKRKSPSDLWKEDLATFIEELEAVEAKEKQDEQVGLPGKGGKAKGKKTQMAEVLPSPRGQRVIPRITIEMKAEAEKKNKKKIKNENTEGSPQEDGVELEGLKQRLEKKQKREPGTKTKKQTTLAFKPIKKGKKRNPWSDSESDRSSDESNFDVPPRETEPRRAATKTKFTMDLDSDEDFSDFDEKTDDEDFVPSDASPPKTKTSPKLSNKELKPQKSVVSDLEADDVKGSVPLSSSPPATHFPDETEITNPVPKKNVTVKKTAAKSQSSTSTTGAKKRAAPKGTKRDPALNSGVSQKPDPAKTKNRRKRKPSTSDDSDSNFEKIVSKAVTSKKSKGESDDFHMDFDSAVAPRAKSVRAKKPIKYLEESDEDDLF

In the case of `CCN(CC)CCCCn1c(N)c(-c2nc3ccccc3[nH]2)c2nc(C#N)c(C#N)nc21`, the IC50 (in general, the concentration that gives 50% inhibition) in experiment [1] turned out to be 1550 nM; with HEK293, 5370 nM; in [9] it was 460 nM; with Raji, 2640 nM. In addition, the Activity in the experiment with HL-60 [2] was determined as 0.25%; in the experiment with HL-60 [6], 17.65%; with HL-60 [7] it was 46.73%; with HL-60 [11], 1.19%; in the experiment on HL-60 [12] it was 3.24%; in the experiment on HL-60 [13] it was 0.43%. In the experiment on HL-60 [14], the Activity came out at 0.41%. Further, the inhibition entry in [3], in [5] and in experiment [15] was “inactive” each time. In addition, the viability at 2 µM in the experiment on HL-60 [4] was 45.3%. Also, in the experiment on HL-60 [8], the viability at 0.25 µM is 99.2%. For the same compound, the “Ratio IC50” value in the experiment with HL-60 [10] is recorded as 3.3. The viability at 1 µM in the experiment on HL-60 [16] turned out to be 97.2%.

Take `CN(C)CCCCn1c(N)c(-c2nc3ccccc3[nH]2)c2nc(C#N)c(C#N)nc21`: the IC50 in [1] worked out at 1780 nM; in the experiment with HEK293 it was 4160 nM; in experiment [9], 430 nM; in the experiment on Raji it was 2560 nM. The Activity turned out to be 0.11% in the experiment with HL-60 [2]; 79.38% with HL-60 [6]; 64.15% in the experiment with HL-60 [7]; 0.39% in the experiment with HL-60 [11]; 4.45% in the experiment with HL-60 [12]; 2.28% in the experiment with HL-60 [13]. Besides, the Activity with HL-60 [14] stood at 0.42%. Further, the inhibition entry in experiment [3], in [5] and in [15] was “inactive” each time. The viability at 2 µM in the experiment with HL-60 [4] was determined as 28.1%. For the same compound, the viability at 0.25 µM with HL-60 [8] was found to be 99%. The “Ratio IC50” value in the experiment with HL-60 [10] was 4.1. Moreover, the viability at 1 µM with HL-60 [16] was 98.7%.
